Blank lines part the entries; values can stand above or below the compound they belong to.
Assays:
[1] = target: 11-beta-hydroxysteroid dehydrogenase 1 (Mus musculus, UniProt P50172); assay: Inhibition of mouse 11beta-HSD1 expressed in Escherichia coli using [3H]cortisone as substrate by scintillation proximity assay
[2] = system: Mus musculus; assay: Ex vivo inhibition of 11beta-HSD1 in mouse adipose tissue at 30 mg/kg, po after 8 hrs; format: functional
How it was run: (§1)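 Mice dosed orally at 10 or 30 mg/kg. Adipose 11β-HSD1 activity measured ex vivo as percent inhibition.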

[3] = system: Mus musculus; assay: Ex vivo inhibition of 11beta-HSD1 in mouse adipose tissue at 10 mg/kg, po after 2 hrs; format: functional; how it was run: as §1
[4] = Drug uptake in mouse adipose tissue fat at 30 mg/kg, po after 2 hrs; format: ADME, organism-based; parameters: dose 30 mg/kg, route oral; details: read-out: Drug uptake
[5] = Drug uptake in mouse adipose tissue fat at 10 mg/kg, po after 4 hrs; format: ADME, organism-based; parameters: dose 10 mg/kg, route oral; details: read-out: Drug uptake
[6] = Plasma concentration in mouse at 30 mg/kg, po after 8 hrs; format: ADME, organism-based; parameters: dose 30 mg/kg, route oral
[7] = Drug uptake in mouse adipose tissue fat at 10 mg/kg, po after 2 hrs; format: ADME, organism-based; parameters: dose 10 mg/kg, route oral; details: read-out: Drug uptake
[8] = Drug uptake in mouse adipose tissue fat at 30 mg/kg, po after 4 hrs; format: ADME, organism-based; parameters: dose 30 mg/kg, route oral; details: read-out: Drug uptake
[9] = Drug uptake in mouse adipose tissue fat at 10 mg/kg, po after 6 hrs; format: ADME, organism-based; parameters: dose 10 mg/kg, route oral; details: read-out: Drug uptake
[10] = Clearance in Sprague-Dawley rat at 2 mg/kg, iv and 10 mg/kg, po; format: ADME, organism-based; details: in vivo
How it was run: (§2)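 Male Sprague-Dawley rats. IV dosing at 2 mg/kg in DMSO. Oral dosing at 10 mg/kg in 0.1% Tween-80/0.5% CMC/99.4% water. Reported: CL, Vss, t1/2 (terminal t1/2 where marked), MRT and oral F.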

[11] = Plasma concentration in mouse at 10 mg/kg, po after 6 hrs; format: ADME, organism-based; parameters: dose 10 mg/kg, route oral
[12] = Clearance in CD1 mouse at 2 mg/kg, iv and 10 mg/kg, po; format: ADME, organism-based; details: in vivo
How it was run: (§3)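 Male CD1 mice. IV dosing at 2 mg/kg, formulated either in 20% captisol/80% water or in 10% dimethylacetamide/23% water/67% PEG 400. Oral dosing at 10 mg/kg, formulated either in 10% Pluronic F108/90% OraPlus or in 0.1% Tween-80/0.5% CMC in water. Reported: CL, Vss, t1/2 and oral F.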

[13] = Drug uptake in mouse adipose tissue fat at 30 mg/kg, po after 6 hrs; format: ADME, organism-based; parameters: dose 30 mg/kg, route oral; details: read-out: Drug uptake
[14] = Plasma concentration in mouse at 10 mg/kg, po after 2 hrs; format: ADME, organism-based; parameters: dose 10 mg/kg, route oral
[15] = Oral bioavailability in CD1 mouse at 10 mg/kg; format: ADME, organism-based; details: in vivo; how it was run: as §3
[16] = Drug uptake in mouse adipose tissue fat at 30 mg/kg, po after 8 hrs; format: ADME, organism-based; parameters: dose 30 mg/kg, route oral; details: read-out: Drug uptake
[17] = Plasma concentration in mouse at 30 mg/kg, po after 6 hrs; format: ADME, organism-based; parameters: dose 30 mg/kg, route oral
[18] = system: Mus musculus; assay: Ex vivo inhibition of 11beta-HSD1 in mouse adipose tissue at 30 mg/kg, po after 6 hrs; format: functional; how it was run: as §1
[19] = system: Plasma; assay: Free plasma concentration in mouse at 30 mg/kg, po after 4 hrs; format: ADME, organism-based; parameters: dose 30 mg/kg, route oral; details: in vivo
How it was run: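 Mice dosed orally at 30 mg/kg and sampled at 4 h. Free plasma concentration calculated from total plasma level using mouse plasma protein binding.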

[20] = Volume of distribution at steady state in CD1 mouse at 2 mg/kg, iv and 10 mg/kg, po; format: ADME, organism-based; details: in vivo, read-out: Vdss; how it was run: as §3
[21] = Plasma concentration in mouse at 10 mg/kg, po after 8 hrs; format: ADME, organism-based; parameters: dose 10 mg/kg, route oral
[22] = Plasma concentration in mouse at 30 mg/kg, po after 4 hrs; format: ADME, organism-based; parameters: dose 30 mg/kg, route oral
[23] = system: Mus musculus; assay: Ex vivo inhibition of 11beta-HSD1 in mouse adipose tissue at 10 mg/kg, po after 4 hrs; format: functional; how it was run: as §1
[24] = Half life in CD1 mouse at 2 mg/kg, iv and 10 mg/kg, po; format: ADME, organism-based; details: in vivo; how it was run: as §3
[25] = Drug uptake in mouse adipose tissue fat at 10 mg/kg, po after 8 hrs; format: ADME, organism-based; parameters: dose 10 mg/kg, route oral; details: read-out: Drug uptake
[26] = Plasma protein binding in mouse at 30 mg/kg, po after 4 hrs; format: ADME, organism-based; parameters: dose 30 mg/kg, route oral; details: read-out: PPB (converted)
[27] = Volume of distribution at steady state in Sprague-Dawley rat at 2 mg/kg, iv and 10 mg/kg, po; format: ADME, organism-based; details: in vivo, read-out: Vdss; how it was run: as §2
[28] = Half life in Sprague-Dawley rat at 2 mg/kg, iv and 10 mg/kg, po; format: ADME, organism-based; details: in vivo; how it was run: as §2
[29] = system: Mus musculus; assay: Ex vivo inhibition of 11beta-HSD1 in mouse adipose tissue at 30 mg/kg, po after 4 hrs; format: functional; how it was run: as §1
[30] = Oral bioavailability in Sprague-Dawley rat at 10 mg/kg; format: ADME, organism-based; details: in vivo; how it was run: as §2
[31] = Plasma concentration in mouse at 10 mg/kg, po after 4 hrs; format: ADME, organism-based; parameters: dose 10 mg/kg, route oral
[32] = Plasma concentration in mouse at 30 mg/kg, po after 2 hrs; format: ADME, organism-based; parameters: dose 30 mg/kg, route oral
[33] = system: Mus musculus; assay: Ex vivo inhibition of 11beta-HSD1 in mouse adipose tissue at 30 mg/kg, po after 2 hrs; format: functional; how it was run: as §1
[34] = Terminal half life in Sprague-Dawley rat at 2 mg/kg, iv and 10 mg/kg, po; format: ADME, organism-based; details: in vivo, read-out: beta t1/2 (converted); how it was run: as §2
[35] = Plasma protein binding in po dosed mouse after 4 hrs; format: ADME, organism-based; details: read-out: PPB (converted)
[36] = system: Plasma; assay: Free plasma concentration in po dosed mouse after 4 hrs; format: ADME, organism-based; details: in vivo
[37] = in vivo; details: mouse, adipose tissue fat / plasma, po, 50 mg/kg

11-beta-hydroxysteroid dehydrogenase 1, sequence (P50172 whole entry): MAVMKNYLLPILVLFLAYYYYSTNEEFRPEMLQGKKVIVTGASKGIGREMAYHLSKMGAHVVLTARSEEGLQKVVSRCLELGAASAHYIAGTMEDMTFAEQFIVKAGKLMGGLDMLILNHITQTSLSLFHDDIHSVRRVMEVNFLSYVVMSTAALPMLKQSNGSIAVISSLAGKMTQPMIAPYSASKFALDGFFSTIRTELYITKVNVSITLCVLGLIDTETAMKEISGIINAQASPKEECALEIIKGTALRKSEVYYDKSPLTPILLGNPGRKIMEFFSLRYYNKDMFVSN

SMILES: CC(C)[C@]1(C)SC(N[C@H]2C[C@H]3C[C@@H]2C[C@@H]3O)=NC1=O
inhibition in vivo at 30 mg/kg [2]: 36% | inhibition in vivo at 10 mg/kg [3]: 38% | concentration at 2 h [4]: 4670 nM | concentration at 4 h [5]: 820 nM | concentration at 8 h [6]: 390 nM | concentration at 2 h [7]: 980 nM | concentration at 4 h [8]: 980 nM | Ki [1]: 152 nM | concentration at 6 h [9]: 220 nM | clearance [10]: 7.33 mL/min/kg | concentration at 6 h [11]: 380 nM | clearance [12]: 24.7 mL/min/kg | concentration at 6 h [13]: 2020 nM | concentration at 2 h [14]: 4500 nM | bioavailability [15]: > 100% | concentration at 8 h [16]: 580 nM | concentration at 6 h [17]: 1710 nM | inhibition in vivo at 30 mg/kg [18]: 36% | Cp(f) [19]: 2100 nM | Vd [20]: 1.43 L/kg | concentration at 8 h [21]: 190 nM | concentration at 4 h [22]: 3590 nM | inhibition in vivo at 10 mg/kg [23]: 31% | half-life [24]: 5.72 h | concentration at 8 h [25]: 130 nM | fraction unbound at 4 h [26]: 0.591 | Vd [27]: 0.97 L/kg | half-life [28]: 2.17 h | inhibition in vivo at 30 mg/kg [29]: 46% | bioavailability [30]: 58% | concentration at 4 h [31]: 1050 nM | concentration at 2 h [32]: 19500 nM | inhibition in vivo at 30 mg/kg [33]: 51%

SMILES: CC(C)(O)[C@]1(C)SC(N[C@H]2C[C@@H]3CC[C@H]2C3)=NC1=O
clearance [10]: 32 mL/min/kg | Vd [27]: 0.53 L/kg | half-life [28]: 0.24 h | bioavailability [30]: 53%

Now from value to compound:

Ki [1]: 230 nM
SMILES: CC(C)[C@]1(C)SC(N[C@H]2C[C@H]3C[C@@H]2CC3=O)=NC1=O

Ki [1]: 181 nM | clearance [10]: 12.3 mL/min/kg | Vd [27]: 1.43 L/kg | half-life [28]: 2.41 h
SMILES: CC(C)[C@]1(C)SC(N[C@H]2C[C@H]3C[C@@H]2C[C@H]3O)=NC1=O

clearance [10]: 19.3 mL/min/kg | clearance [12]: 55.2 mL/min/kg | half-life [34]: 12.2 h | fraction unbound at 4 h [35]: 0.099 | Cp(f) [36]: 240 nM | bioavailability [15]: 31% | Kp [37]: 1.34 | Vd [20]: 0.9 L/kg | half-life [24]: 3.32 h | Vd [27]: 1.53 L/kg | bioavailability [30]: 34%
SMILES: CC(C)[C@]1(C)SC(N[C@H]2C[C@@H]3CC[C@H]2C3)=NC1=O

— ChEMBL document CHEMBL2021802, “Synthesis and Evaluation of the Metabolites of AMG 221, a Clinical Candidate for the Treatment of Type 2 Diabetes” (ACS Med Chem Lett, 2011)
